Experimental data of several laboratories.
Each line is one published result; the experiments were not run side by side.
Target: Platelet-derived growth factor receptor alpha (PDGFRA, Homo sapiens, UniProt P16234)

SMILES	test	setting	remaining binding [%]
COc1ccc2c(O[C@@H]3C[C@H]4C(=O)N[C@]5(C(=O)O)CC5/C=C\CCCCC[C@H](NC(=O)OC5CCCC5)C(=O)N4C3)cc(-c3csc(NC(=O)C(C)C)n3)nc2c1C (some centres unmarked)	cell-free assay, competition with immobilised ligand	1 µM	84
Cc1cnc(Nc2ccc(C(=O)N3CCC(N4CCCC4)CC3)cc2)nc1-c1cc2ccccc2s1	binding, competition with immobilised ligand	1 µM	14
CC1=C(C#N)C(c2ccc3c(c2)c(NC(=O)c2ccccc2C)nn3C)C(C#N)=C(C)N1	cell-free assay, competition with immobilised ligand	1 µM	86
N[C@H]1CCN(c2nccc(-c3cnn4ncccc34)n2)C1	binding	1 µM	90
CCS(=O)(=O)c1cc2cc(C[C@@](O)(CC(C)(C)c3ccc(F)cc3C(N)=O)C(F)(F)F)[nH]c2cn1	cell-free assay, competition with immobilised ligand	1 µM	99
C[C@@H]1CCN(c2nccc(-c3cnn4ncccc34)n2)C1	binding	1 µM	81
COc1ncc2cc3ccccc3nc2c1C#N	cell-free assay, competition with immobilised ligand	5 µM	83
COc1ccnn2ncc(-c3ccnc(N(C)C)n3)c12	binding	1 µM	74
C=CC(=O)N1CCC(C(=O)NCC(=O)N2CCN(c3nc(-c4cnc(N)nc4C(F)F)nc(N4CCOCC4)n3)CC2)CC1	binding, competition with immobilised ligand	1 µM	91
O=C(c1ccc(Nc2ncc(Cl)c(-c3ccc(Cl)s3)n2)cc1)N1CCC(N2CCCC2)CC1	binding, competition with immobilised ligand	1 µM	3.4
CN(C)c1ncc(F)c(-c2cnn3ncccc23)n1	binding	1 µM	67
COc1cnc(Nc2cccc(S(N)(=O)=O)c2)nc1N1CCN(c2ccccc2)CC1	binding, competition with immobilised ligand	1 µM	85
Nc1ncc2c(n1)-c1c([nH]c3ccc(C#CC4CC4)cc13)CCCC2	binding, competition with immobilised ligand	1 µM	76
N#Cc1ccccc1CSc1nnc2c(n1)[nH]c1ccccc12	binding, competition with immobilised ligand	10 µM	94
CC(C)(O)c1cncc(-c2nc3ccc(F)cc3n2C2CC2)c1	cell-free assay, competition with immobilised ligand	1 µM	100
CN(C)c1nccc(-c2cnc3ncccn23)n1	binding	1 µM	78
Cc1cc(C)c(-n2ccn3nc(-c4cccnc4)cc23)cc1NC(=O)c1cc(C#N)cc(S(F)(F)(F)(F)F)c1	cell-free assay, competition with immobilised ligand	0.1 µM	67.4
Cc1cnn2ncc(-c3ccnc(N(C)C)n3)c2c1	binding	1 µM	97
CNCc1ccccc1-c1csc([C@H](C)Nc2nc(C)nc3cc(OC)c(OC)cc23)c1	cell-free assay, competition with immobilised ligand	1 µM	92
CC(C)(C)c1ccc(-c2nc(CBr)nn2-c2cccc(O)c2)cc1	cell-free assay, competition with immobilised ligand	10 µM	83
C[C@@H]1CN(c2ccc3ncc(-c4ccc5[nH]nc(C6CC6)c5c4)n3n2)C[C@H](C)O1	binding, competition with immobilised ligand	0.5 µM	76
COC(=O)Nc1nc2ccc(C(=O)c3ccccc3)cc2[nH]1	cell-free assay, competition with immobilised ligand	10 µM	7.8
O=C(Nc1c[nH]nc1C(=O)NC1CCNCC1)c1cc(F)cc(F)c1	binding, competition with immobilised ligand	1 µM	83
COc1cc(-c2cn(C3CCc4ccccc4N(CC(F)(F)F)C3=O)nn2)ccc1-n1ccc(C)n1 (centres unmarked)	cell-free assay, competition with immobilised ligand	1 µM	88
CN(C)c1nccc(-c2cnn3ncccc23)n1	binding	1 µM	100
O=C(c1ccc(Nc2ncc(Cl)c(-c3cc4ccccc4s3)n2)cc1)N1CCC(N2CCCC2)CC1	binding, competition with immobilised ligand	1 µM	35
